Test results taken from ChEMBL document CHEMBL2429849, “Substrate-based fragment identification for the development of selective, nonpeptidic inhibitors of striatal-enriched protein tyrosine phosphatase” (J Med Chem, 2013).

Assays:
[1] = target: T1, Tyrosine-protein phosphatase non-receptor type 5 (Homo sapiens, UniProt P54829); test: Inhibition of human STEP using pNPP as substrate after 5 mins by spectrophotometric plate reader analysis
T1 sequence (P54829 whole entry): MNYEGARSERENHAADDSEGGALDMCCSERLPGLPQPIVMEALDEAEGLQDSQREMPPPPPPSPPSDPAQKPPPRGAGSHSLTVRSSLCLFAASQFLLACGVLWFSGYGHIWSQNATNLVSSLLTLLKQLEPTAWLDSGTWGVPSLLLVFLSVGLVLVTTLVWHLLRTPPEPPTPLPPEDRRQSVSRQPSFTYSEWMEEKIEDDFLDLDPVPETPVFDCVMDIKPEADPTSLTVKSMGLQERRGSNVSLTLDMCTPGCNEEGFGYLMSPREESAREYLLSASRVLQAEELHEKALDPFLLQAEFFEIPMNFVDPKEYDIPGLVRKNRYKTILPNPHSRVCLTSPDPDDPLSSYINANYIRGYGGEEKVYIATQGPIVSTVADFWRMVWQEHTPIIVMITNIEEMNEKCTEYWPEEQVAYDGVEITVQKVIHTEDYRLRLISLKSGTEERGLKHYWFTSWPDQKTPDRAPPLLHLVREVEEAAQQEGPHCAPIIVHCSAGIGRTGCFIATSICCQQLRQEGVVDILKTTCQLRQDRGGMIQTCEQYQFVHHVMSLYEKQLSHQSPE

Homo sapiens [2] = organism: Homo sapiens; test: Selectivity ratio of Ki for human TC-PTP to Ki for human STEP
Method in brief: (§1)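 STEP, CD45, LAR and TC-PTP used pNPP (500 μM) in imidazole/NaCl pH 7.0 with Triton X-100, read at 405 nm for 20 min. MKP5 used DiFMUP in Tris-HCl pH 8.0. The enzyme's own pNPP KM was used in analysis; ratio of the Ki values.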

[3] = target: Receptor-type tyrosine-protein phosphatase F (Homo sapiens, UniProt P10586); test: Inhibition of human LAR using pNPP as substrate after 5 mins by spectrophotometric plate reader analysis
Method in brief: (§2)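 Enzyme preincubated 5 min at 27 °C with serially diluted inhibitor (from DMSO) in imidazole/NaCl buffer pH 7.0 with 0.01% Triton X-100 and 5 mM DTT. Started with pNPP (500 μM in assay) and read at 405 nm for 20 min. The pNPP KM was measured for each enzyme. Ki from nonlinear regression of substrate–velocity curves at several inhibitor levels; at least duplicate.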

[4] = target: T2, Receptor-type tyrosine-protein phosphatase C (Homo sapiens, UniProt P08575); test: Inhibition of human CD45 using pNPP as substrate after 5 mins by spectrophotometric plate reader analysis; method in brief: as §2
T2 sequence (P08575 whole entry): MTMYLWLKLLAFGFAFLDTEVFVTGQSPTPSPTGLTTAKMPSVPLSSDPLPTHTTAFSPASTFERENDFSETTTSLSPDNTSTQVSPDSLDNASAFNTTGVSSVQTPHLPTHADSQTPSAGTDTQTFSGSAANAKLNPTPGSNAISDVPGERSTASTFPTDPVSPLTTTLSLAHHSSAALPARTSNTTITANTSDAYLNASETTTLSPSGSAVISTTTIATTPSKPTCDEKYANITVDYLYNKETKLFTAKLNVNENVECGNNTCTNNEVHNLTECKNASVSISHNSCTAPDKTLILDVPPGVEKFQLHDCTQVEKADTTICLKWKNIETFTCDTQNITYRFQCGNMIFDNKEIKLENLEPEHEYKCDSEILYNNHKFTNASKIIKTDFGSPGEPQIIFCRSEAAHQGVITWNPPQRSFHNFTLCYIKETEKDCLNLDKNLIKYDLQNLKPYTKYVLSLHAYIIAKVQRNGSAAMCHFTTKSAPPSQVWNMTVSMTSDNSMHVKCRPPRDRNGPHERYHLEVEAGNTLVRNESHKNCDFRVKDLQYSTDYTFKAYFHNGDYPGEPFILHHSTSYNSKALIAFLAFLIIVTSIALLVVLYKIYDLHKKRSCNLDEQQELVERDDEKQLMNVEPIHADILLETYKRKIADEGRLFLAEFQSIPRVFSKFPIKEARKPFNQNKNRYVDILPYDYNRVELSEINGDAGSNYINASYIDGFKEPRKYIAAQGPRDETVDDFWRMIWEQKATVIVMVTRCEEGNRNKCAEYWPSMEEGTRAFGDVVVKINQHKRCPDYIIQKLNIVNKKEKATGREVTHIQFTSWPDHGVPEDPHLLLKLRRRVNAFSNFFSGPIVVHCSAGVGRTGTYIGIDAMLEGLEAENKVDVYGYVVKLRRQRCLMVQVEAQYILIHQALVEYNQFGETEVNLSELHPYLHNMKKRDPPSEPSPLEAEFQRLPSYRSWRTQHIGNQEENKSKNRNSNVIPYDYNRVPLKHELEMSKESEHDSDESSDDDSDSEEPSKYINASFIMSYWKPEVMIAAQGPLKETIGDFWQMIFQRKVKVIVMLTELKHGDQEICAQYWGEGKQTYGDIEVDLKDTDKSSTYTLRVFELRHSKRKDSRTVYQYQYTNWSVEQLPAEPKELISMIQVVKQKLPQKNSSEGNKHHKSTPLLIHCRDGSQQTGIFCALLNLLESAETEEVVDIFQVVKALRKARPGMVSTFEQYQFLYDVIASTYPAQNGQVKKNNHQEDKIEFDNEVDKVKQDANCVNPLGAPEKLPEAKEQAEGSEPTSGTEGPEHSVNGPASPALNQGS

[5] = target: T3, Tyrosine-protein phosphatase non-receptor type 2 (Homo sapiens, UniProt P17706); test: Inhibition of human TC-PTP using pNPP as substrate after 5 mins by spectrophotometric plate reader analysis
T3 sequence (P17706 whole entry): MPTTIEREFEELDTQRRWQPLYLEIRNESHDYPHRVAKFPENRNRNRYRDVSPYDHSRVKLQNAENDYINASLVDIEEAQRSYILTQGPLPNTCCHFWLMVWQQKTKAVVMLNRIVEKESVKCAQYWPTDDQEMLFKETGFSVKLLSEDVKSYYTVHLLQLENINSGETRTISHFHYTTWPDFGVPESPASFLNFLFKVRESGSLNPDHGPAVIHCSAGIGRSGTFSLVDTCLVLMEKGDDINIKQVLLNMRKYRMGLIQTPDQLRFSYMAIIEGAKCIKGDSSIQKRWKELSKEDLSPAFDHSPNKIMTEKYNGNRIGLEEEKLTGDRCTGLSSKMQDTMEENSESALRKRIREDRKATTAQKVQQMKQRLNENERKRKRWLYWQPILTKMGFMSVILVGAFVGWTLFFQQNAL
Method in brief: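 Selectivity assay using the STEP Ki protocol. Enzyme was preincubated 5 min at 27 °C with two- or three-fold inhibitor serial dilutions in DMSO, in imidazole/NaCl buffer at pH 7.0 with 0.01% Triton X-100 and 5 mM DTT. Reaction started with pNPP (500 μM in assay), read continuously at 405 nm for 20 min. Ki came from nonlinear regression of substrate-velocity curves, using this enzyme's pNPP KM; at least duplicate.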

Homo sapiens [6] = organism: Homo sapiens; test: Selectivity ratio of Ki for human MKP5 to Ki for human STEP; method in brief: as §1
Homo sapiens [7] = organism: Homo sapiens; test: Selectivity ratio of Ki for human CD45 to Ki for human STEP; method in brief: as §1
Homo sapiens [8] = organism: Homo sapiens; test: Selectivity ratio of Ki for human LAR to Ki for human STEP; method in brief: as §1
[9] = target: T4, Dual specificity protein phosphatase 10 (Homo sapiens, UniProt Q9Y6W6); test: Inhibition of human MKP5 using DiFMUP as substrate after 5 mins by spectrophotometric plate reader analysis
T4 sequence (Q9Y6W6 whole entry): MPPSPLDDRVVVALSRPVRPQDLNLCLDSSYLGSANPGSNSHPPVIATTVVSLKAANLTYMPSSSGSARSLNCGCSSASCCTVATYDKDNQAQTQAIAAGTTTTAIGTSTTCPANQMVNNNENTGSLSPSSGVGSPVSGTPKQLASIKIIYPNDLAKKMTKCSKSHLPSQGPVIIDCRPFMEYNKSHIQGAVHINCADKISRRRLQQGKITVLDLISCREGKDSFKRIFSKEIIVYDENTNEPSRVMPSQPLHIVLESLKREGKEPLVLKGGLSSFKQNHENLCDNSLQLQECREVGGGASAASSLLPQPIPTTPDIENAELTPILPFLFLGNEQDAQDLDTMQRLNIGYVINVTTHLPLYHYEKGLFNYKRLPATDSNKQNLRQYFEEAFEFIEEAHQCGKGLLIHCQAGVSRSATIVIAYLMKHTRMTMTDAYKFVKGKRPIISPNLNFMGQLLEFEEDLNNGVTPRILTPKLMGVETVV
Method in brief: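 The […] substrate was DiFMUP. Buffer was Tris-HCl pH 8.0 with Triton X-100 and 5 mM DTT. Inhibitor was preincubated with enzyme for 5 min at 27 °C before adding substrate. Ki from nonlinear regression of initial-rate substrate–velocity data at several inhibitor concentrations; at least duplicate.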

[10] = substrate: O=C(Cc1ccc(OP(=O)(O)O)cc1)Nc1ccccc1; test: (§3) Activity at human STEP measured for 20 mins by spectrophotometric plate reader analysis
Method in brief: (§4)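 Substrate KM by coupled assay: STEP 100 nM with MESG 400 μM, PNP 1 U/mL, 5 mM DTT in imidazole/NaCl buffer with Triton X-100, pH 7.0; preincubated 3 min at 27 °C, then started with substrate (about 0–3.00 mM in assay, from DMSO). Followed 20 min at 360 nm, 27 °C; KM from Michaelis–Menten fit of initial rates.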

[11] = substrate: O=[N+]([O-])c1ccc(OP(=O)(O)O)cc1; test: as §3; method in brief: as §4
[12] = substrate: O=P(O)(O)Oc1ccc(-c2ccccc2)cc1; test: as §3; method in brief: as §4
[13] = substrate: CC(Cc1ccccc1)c1ccc(OP(=O)(O)O)cc1; test: as §3; method in brief: as §4
[14] = substrate: O=C(Oc1cccc(OP(=O)(O)O)c1)c1ccccc1; test: as §3; method in brief: as §4
[15] = substrate: CC(C)(C)CC(C)(C)c1ccc(OP(=O)(O)O)cc1; test: as §3; method in brief: as §4
[16] = substrate: COC(=O)[C@H](Cc1ccc(OP(=O)(O)O)cc1)NC(C)=O; test: as §3; method in brief: as §4
[17] = substrate: O=P(O)(O)Oc1cccc(Nc2ccccc2)c1; test: as §3; method in brief: as §4
[18] = substrate: O=P(O)(O)Oc1cccc(-c2ccccc2)c1; test: as §3; method in brief: as §4
[19] = substrate: O=P(O)(O)Oc1ccccc1; test: as §3; method in brief: as §4

Sequence of Receptor-type tyrosine-protein phosphatase F (P10586 whole entry): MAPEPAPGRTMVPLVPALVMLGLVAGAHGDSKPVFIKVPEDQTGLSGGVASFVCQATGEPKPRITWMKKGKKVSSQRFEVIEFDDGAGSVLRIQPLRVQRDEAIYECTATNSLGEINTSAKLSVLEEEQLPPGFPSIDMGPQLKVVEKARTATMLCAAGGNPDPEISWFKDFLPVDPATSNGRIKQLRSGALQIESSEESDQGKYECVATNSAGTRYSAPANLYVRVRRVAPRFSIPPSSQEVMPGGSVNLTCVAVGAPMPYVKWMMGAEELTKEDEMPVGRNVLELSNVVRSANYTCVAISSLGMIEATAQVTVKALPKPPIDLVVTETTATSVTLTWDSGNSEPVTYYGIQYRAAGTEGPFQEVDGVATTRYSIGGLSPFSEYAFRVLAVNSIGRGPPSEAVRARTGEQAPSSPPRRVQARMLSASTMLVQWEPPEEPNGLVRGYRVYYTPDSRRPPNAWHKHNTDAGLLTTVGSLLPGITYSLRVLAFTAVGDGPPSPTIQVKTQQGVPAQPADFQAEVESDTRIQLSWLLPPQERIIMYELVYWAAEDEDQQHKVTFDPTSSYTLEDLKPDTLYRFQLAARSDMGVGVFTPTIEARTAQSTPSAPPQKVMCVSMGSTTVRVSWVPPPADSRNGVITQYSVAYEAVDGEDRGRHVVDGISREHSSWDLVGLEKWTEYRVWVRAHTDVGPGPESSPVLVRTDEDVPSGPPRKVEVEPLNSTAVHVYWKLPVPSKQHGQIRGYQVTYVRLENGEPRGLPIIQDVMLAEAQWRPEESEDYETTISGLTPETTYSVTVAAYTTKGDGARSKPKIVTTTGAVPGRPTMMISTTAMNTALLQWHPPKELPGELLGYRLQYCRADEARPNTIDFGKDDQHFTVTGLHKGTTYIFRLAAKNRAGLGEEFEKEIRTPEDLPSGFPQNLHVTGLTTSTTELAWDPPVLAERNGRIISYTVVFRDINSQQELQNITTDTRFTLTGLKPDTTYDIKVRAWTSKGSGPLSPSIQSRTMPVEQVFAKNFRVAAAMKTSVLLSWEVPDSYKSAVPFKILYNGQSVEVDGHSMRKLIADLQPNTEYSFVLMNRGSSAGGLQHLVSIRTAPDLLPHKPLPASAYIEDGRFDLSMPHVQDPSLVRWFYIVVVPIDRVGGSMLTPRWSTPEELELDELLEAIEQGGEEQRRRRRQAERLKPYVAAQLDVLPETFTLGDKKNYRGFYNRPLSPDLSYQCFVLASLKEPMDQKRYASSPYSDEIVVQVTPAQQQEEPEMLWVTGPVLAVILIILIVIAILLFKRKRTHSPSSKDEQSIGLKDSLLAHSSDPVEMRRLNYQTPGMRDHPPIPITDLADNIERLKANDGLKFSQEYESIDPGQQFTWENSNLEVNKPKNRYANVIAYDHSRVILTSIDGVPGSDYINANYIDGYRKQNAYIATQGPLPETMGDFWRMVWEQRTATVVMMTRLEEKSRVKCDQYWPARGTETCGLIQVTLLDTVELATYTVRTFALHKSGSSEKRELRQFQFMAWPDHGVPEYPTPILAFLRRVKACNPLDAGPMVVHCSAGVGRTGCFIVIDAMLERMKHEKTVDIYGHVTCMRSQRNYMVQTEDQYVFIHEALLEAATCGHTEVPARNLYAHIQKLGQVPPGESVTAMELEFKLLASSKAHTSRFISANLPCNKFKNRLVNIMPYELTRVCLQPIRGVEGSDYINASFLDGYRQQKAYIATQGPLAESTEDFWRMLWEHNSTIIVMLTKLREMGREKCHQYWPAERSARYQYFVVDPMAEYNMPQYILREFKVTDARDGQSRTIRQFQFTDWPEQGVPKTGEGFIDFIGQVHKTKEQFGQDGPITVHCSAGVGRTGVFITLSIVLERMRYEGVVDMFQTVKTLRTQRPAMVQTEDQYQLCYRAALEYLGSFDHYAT

## CS(=O)(=O)Nc1cccc(-c2ccc(C(F)(F)P(=O)(O)O)cc2)c1
[1]
  Ki: 113 µM

## O=P(O)(O)[C@@H](O)c1ccc(-c2cccc([C@@H](O)c3ccc(Cl)c(Cl)c3)c2)cc1
[1]
  Ki: 88 µM

## O=P(O)(O)C(F)(F)c1ccc(-c2ccccc2)cc1
[1]
  Ki: 120 µM

## O=P(O)(O)C(F)(F)c1ccc(-c2cccc(Nc3ccccc3)c2)cc1
[1]
  Ki: 112 µM

## O=P(O)(O)C(F)(F)c1cccc(-c2cccc(C3CCCCC3)c2O)c1
Homo sapiens [2]
  Ratio Ki: 3.6
[3]
  Ki: > 900 µM
[4]
  Ki: > 500 µM
[1]
  Ki: 20 µM
[5]
  Ki: 71 µM
Homo sapiens [6]
  Ratio Ki: 7.5
Homo sapiens [7]
  Ratio Ki: > 25
Homo sapiens [8]
  Ratio Ki: > 45
[9]
  Ki: 150 µM

## CS(=O)(=O)Nc1ccccc1-c1ccc(C(F)(F)P(=O)(O)O)cc1
[1]
  Ki: 673 µM

## O=P(O)(O)[C@@H](O)c1ccc(-c2cccc([C@H](O)c3ccc(Cl)c(Cl)c3)c2)cc1
[1]
  Ki: 93 µM

## O=P(O)(O)C(F)(F)c1cccc(-c2ccccc2)c1
[1]
  Ki: 337 µM

B1: Tyrosine-protein phosphatase non-receptor type 5 (Homo sapiens), P54829 (protein)
chain: MNYEGARSERENHAADDSEGGALDMCCSERLPGLPQPIVMEALDEAEGLQDSQREMPPPPPPSPPSDPAQKPPPRGAGSHSLTVRSSLCLFAASQFLLACGVLWFSGYGHIWSQNATNLVSSLLTLLKQLEPTAWLDSGTWGVPSLLLVFLSVGLVLVTTLVWHLLRTPPEPPTPLPPEDRRQSVSRQPSFTYSEWMEEKIEDDFLDLDPVPETPVFDCVMDIKPEADPTSLTVKSMGLQERRGSNVSLTLDMCTPGCNEEGFGYLMSPREESAREYLLSASRVLQAEELHEKALDPFLLQAEFFEIPMNFVDPKEYDIPGLVRKNRYKTILPNPHSRVCLTSPDPDDPLSSYINANYIRGYGGEEKVYIATQGPIVSTVADFWRMVWQEHTPIIVMITNIEEMNEKCTEYWPEEQVAYDGVEITVQKVIHTEDYRLRLISLKSGTEERGLKHYWFTSWPDQKTPDRAPPLLHLVREVEEAAQQEGPHCAPIIVHCSAGIGRTGCFIATSICCQQLRQEGVVDILKTTCQLRQDRGGMIQTCEQYQFVHHVMSLYEKQLSHQSPE
[10]
  Km: 133 µM
[11]
  Km: 745 µM
[12]
  Km: 169 µM
[13]
  Km: 128 µM
[14]
  Km: 327 µM
[15]
  Km: 260 µM
[16]
  Km: 378 µM
[17]
  Km: 650 µM
[18]
  Km: 277 µM
[19]
  Km: 2730 µM
